Bioassay records from PubChem.
MrgX1 antag – antagonists of human MrgX1 receptor, primary screen, HEK293 cells, Fluo-4 calcium flux; Mas-related G-protein coupled receptor member X1 (Homo sapiens), Q96LB2; actives 1.3% (n = 310,000); BAM8-22 antagonism; active compounds read low; AID 588676, 2011; B-score at 10 µM;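 active = calcium-response B-score plate-corrected more than 3 library SD below zero, starting fluorescence within 5 deviations, no agonist response on first addition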;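 note: peak minus trough fluorescence over baseline after final BAM8-22 challenge near maximal dose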
MrgX1 agonist – agonists of human MrgX1 receptor, primary screen, HEK293 cells, Fluo-4 calcium flux; B-score at 10 µM; AID 588627, 2011; Mas-related G-protein coupled receptor member X1 (Homo sapiens), Q96LB2; actives 0.44% (n = 310,000); Fluo-4 calcium fluorescence, agonist mode; active compounds read high;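 active = calcium response B-score plate-corrected fluorescence ratio at least 3 library SD, with starting fluorescence B-score inside 5 SD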
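Assay system: MrgX1-expressing HEK293 cells / Amount: fifteen thousand cells per well / Doses: test compound in the initial addition of three / Timing: cells plated overnight, dye loaded 0.5 h 37 °C, 0.5 h room temperature / Technique: kinetic calcium dye fluorescence, Fluo-4 NW / Control set: positive and negative controls per plate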
Kir21 block – inhibitors of mouse Kir2.1 inward-rectifier potassium channel. Inward rectifier potassium channel 2 (Mus musculus), P35561. AID 1672, 2009. HEK293-Kir2.1, FluxOR thallium flux fluorescence; active compounds read low. B-score at 10 µM. actives 0.85% (n = 310,000);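 active = fluorescence ratio B-score at or below minus 3 SD of library scores, with starting-brightness B-score within 2 SD, cut at about -4.2 in these data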;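 note: channel flux triggered by added potassium and thallium sulfate stimulus; B-score of peak minus minimum fluorescence over baseline after thallium stimulus; more negative B-score means stronger Kir2.1 block with less thallium influx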
Target sequence (P35561 whole entry, looked up): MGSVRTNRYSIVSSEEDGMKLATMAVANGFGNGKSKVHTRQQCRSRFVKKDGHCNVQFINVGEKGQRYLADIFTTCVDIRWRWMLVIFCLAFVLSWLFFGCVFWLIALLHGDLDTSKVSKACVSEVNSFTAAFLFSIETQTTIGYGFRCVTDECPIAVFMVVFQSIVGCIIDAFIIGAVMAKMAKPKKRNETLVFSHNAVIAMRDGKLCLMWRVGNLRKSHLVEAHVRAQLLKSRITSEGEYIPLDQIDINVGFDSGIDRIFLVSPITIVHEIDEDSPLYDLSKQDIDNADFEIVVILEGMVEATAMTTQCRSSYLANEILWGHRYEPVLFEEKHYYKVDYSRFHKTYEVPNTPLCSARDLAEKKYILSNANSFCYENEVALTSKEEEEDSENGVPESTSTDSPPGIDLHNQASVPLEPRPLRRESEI
MrgX1 allo act – positive allosteric modulators of MrgX1, primary screen, HEK293 cells, Fluo-4 calcium flux; Mas-related G-protein coupled receptor member X1 (Homo sapiens), Q96LB2; B-score at 10 µM; FDSS; active compounds read high; AID 588675, 2011; actives 0.63% (n = 310,000);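 active = plate-corrected calcium response at least 3 library SD above typical, normal starting fluorescence, not activating the receptor alone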;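 note: compound read alongside a low EC10 to EC30 dose of BAM8-22 agonist; peak minus trough fluorescence over baseline measured at the second addition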
RGS4 block – RGS4 inhibitors, primary screen, cell-based, HEK293 M3R inducible RGS4, calcium flux. B-score at 10 µM. Fluo-4 calcium flux; active compounds read high; triggered by carbachol at its EC20. Regulator of G-protein signaling 4 (Homo sapiens), P49798. actives 0.45% (n = 310,000). AID 463165, 2010;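 active = B-score, a plate-corrected calcium signal, over three deviations above library mean, with baseline fluorescence within five deviations of library mean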;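 note: RGS4 expression induced by doxycycline in cells with stable M3 receptor; B-score is computed from the integrated fluorescence ratio over baseline after carbachol; higher B-score means a larger calcium signal and so more RGS4 inhibition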
RGS4 act – RGS4 potentiators or activators, primary screen, cell-based, HEK293 M3R inducible RGS4, calcium flux | carbachol calcium flux Fluo4; active compounds read low | B-score at 10 µM | actives 0.92% (n = 310,000) | AID 463111, 2010;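 active = B-score of the integrated calcium signal more than 4 SD below the library mean, with starting fluorescence not abnormally high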;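 note: negative B-score means reduced calcium response which marks RGS4 activation or potentiation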
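Material: M3R-expressing HEK293 line, RGS4 induced by doxycycline | Schedule: Overnight RGS4 induction, 30 min dye load 37 °C, 20 min compound RT | Measured by: Fluo4 fluorescence kinetic imaging of calcium | Read-out: Integrated calcium ratio converted to B score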
Starred values were filed as active, the others as inactive; i = inactive; . = no result given. Hits are enriched below; roughly 4.1% of the tested compounds scored in any of these assays.

SMILES | MrgX1 antag | MrgX1 agonist | Kir21 block | MrgX1 allo act | RGS4 block | RGS4 act
COc1ccc(Nc2nnc(SCc3cc([N+](=O)[O-])cc4c3OCOC4)s2)cc1 | -4.6* | i | 0.04 | i | i | i
Brc1ccc(CSc2nccn2-c2ccccc2)cc1 | i | i | -1.4 | i | i | i
NC(=O)CC(NC(=O)Cc1ccc(Cl)cc1)c1ccc(NC2CCCCC2)c([N+](=O)[O-])c1 (centres undefined) | i | i | 1.8 | i | i | i
CCCC(=O)Nc1ccc(-c2csc(N/N=C\c3ccncc3)n2)cc1 | -5.4* | i | 0.78 | i | i | -7.2*
COc1cc(/C=C2\C(=N)N3N=C(S(=O)(=O)CC(C)C)SC3=NC2=O)ccc1OC(=O)c1ccco1 | i | i | -6* | i | i | i
O=C(COc1coc(CN2CCN(c3ccccc3F)CC2)cc1=O)NC1CCCC1 | i | i | 0.67 | i | i | i
Cc1ccc(C)c(OCc2cc(C(=O)NC3CCN(Cc4ccccc4)CC3)no2)c1 | i | i | -3.2 | i | i | i
O=Cc1ccc(N2N=C(c3ccccc3)CC2c2ccccc2)cc1 (centres undefined) | i | i | 0.08 | i | i | -10*
O=C(/C=C/c1ccc(F)cc1)N1CCN(c2ncccn2)CC1 | i | i | 0.01 | i | i | i
CC12CCC(C/C1=N\OC(=O)c1c(F)cccc1F)C2(C)C (centres undefined) | i | 54* | -0.13 | i | i | i
CC1=C(C(=O)OCC2CCCO2)C(c2ccc(C)cc2)C2=C(CC(C)(C)CC2=O)N1 (centres undefined) | i | i | 0.61 | i | i | i
N#CC1=C(N)NC(SCc2ccc(F)cc2)=C(C#N)C12CCCCC2 | i | i | -4.4* | i | i | i
N#C/C(=C/c1ccc(N2CCCCC2)cc1)c1cccc(F)c1 | i | i | -1.4 | i | i | i
CN(C)CCNC(=O)c1cc2sc3ccccc3c2s1 | i | i | -4.2* | i | i | i
CC(C)Nc1ccc(Nc2ccnc3cc4ccccc4cc23)cc1 | i | i | -6.4* | i | i | -9.9*
CC(=O)c1cn(C(=O)c2ccc(Cl)cc2)c2ccccc12 | i | i | 0.21 | i | i | i
O=C(/C=C/c1ccc([N+](=O)[O-])cc1)OCC(=O)N1c2ccccc2Sc2ccccc21 | i | i | -0.45 | i | i | -8.2*
O=C(O)COc1ccccc1/C=N/NC(=O)CSc1nnc(SCc2ccc(Cl)cc2)s1 | i | i | 0.61 | i | i | i
O=C(C1=C(O)C(=O)N(CCN2CCOCC2)C1c1ccc([N+](=O)[O-])cc1)c1cccs1 (centres undefined) | i | i | 1.6 | i | i | i
Nc1c(C(=O)N2CCOCC2)sc2nc3c(cc12)CCCC3 | i | i | -1 | i | i | i
CCOc1cc(CNCCSc2nnnn2C)cc(Br)c1OCc1ccccc1F | -4.7* | i | 0.04 | i | i | i
Cn1cnc2c1c(=O)[nH]c(=O)n2Cc1ccccc1 | i | i | -1.1 | i | i | i
COCCCNCCOCCOc1ccc(Cl)cc1C(C)(C)C | i | i | -6.2* | i | i | i
CCOC(=O)C(CC)(CCC(=O)O)c1csc(Nc2ccc(C)cc2)n1 (centres undefined) | -7.4* | i | -0.02 | i | i | i
O=C(CSc1nnc2ccccn12)N1CCOCC1 | i | i | 2 | i | i | i
